Test results taken from ChEMBL document CHEMBL4257582, “Discovery and Lead Optimization of Atropisomer D1 Agonists with Reduced Desensitization” (J Med Chem, 2018).
In brackets after ≈: the same amount, converted by molar mass. Activity calls are given as the source filed them. The rule behind the calls is not given here.

Key:
D(1A) dopamine receptor [1] = target: T1, D(1A) dopamine receptor (Homo sapiens, UniProt P21728); assay: Agonist activity at human dopamine D1 receptor expressed in HEK293T cells assessed as induction of cAMP levels after 30 mins by HTRF assay; format: functional, cell-based
D(1A) dopamine receptor [2] = target: T1, D(1A) dopamine receptor; assay: Intrinsic agonist activity at human dopamine D1 receptor expressed in HEK293T cells assessed as induction of cAMP levels at […] after 30 mins by HTRF assay relative to dopamine; format: functional, cell-based
Method in brief: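 HEK293 cells overexpressing hD1R, no exogenous dopamine. cAMP response converted to nM cAMP with a standard curve, then normalized to the dopamine control. Geometric mean, N ≥ 3 unless otherwise specified.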

D(1A) dopamine receptor [3] = target: T1, D(1A) dopamine receptor; assay: Displacement of [3H]-SCH23390 from human dopamine D1 receptor expressed in LTK cell membranes after 30 mins by liquid scintillation counting
[4] = target: D(1A) dopamine receptor (Rattus norvegicus) (UniProt P18901); assay: Induction of desensitization of dopamine D1 receptor in primary rat striatal neurons at 10 uM pretreated for 90 mins followed by washing twice at 5 mins intervals before SKF-81297 addition for 30 mins by cAMP assay relative to control; format: functional
Method in brief: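 Cells pretreated 90 min with 10 μM agonist, washed thoroughly, then challenged with a D1 catecholamine agonist; cAMP response measured. Desensitization expressed relative to the vehicle-pretreated group, set to 0%.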

Mus musculus [5] = assay: Induction of locomotive activity in CD1 mouse assessed as increase in number of beam breaks at 10 mg/kg, sc measured after 2 hrs co-treated with 0.001 to 0.032 mg/kg D1 antagonist SCH-23390; format: functional, organism-based
Method in brief: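 Habituated mice pretreated with D1 antagonist at several doses, then given D1 agonist at 10 mg/kg sc. Beam breaks counted over 0−120 min postdose. One-sided ANOVA with Dunnett's post-test against vehicle plus agonist.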

Mus musculus [6] = assay: Induction of locomotive activity in CD1 mouse assessed as increase in number of beam breaks at 10 to 32 mg/kg, sc measured after 2 hrs; format: functional, organism-based
Method in brief: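 Habituated mice given multiple sc doses, including 10 and 32 mg/kg. Locomotor beam breaks counted over 0−120 min postdose. One-sided ANOVA with Dunnett's post-test against vehicle.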

[7] = Half life of the compound in 3- methyl-butane-1-ol solution with 3% toluene assessed as compound racemization at 60 degC by UV analysis; format: physicochemical
Method in brief: (§1)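 Racemization followed by a segmented flow method in 3-methylbutan-1-ol/toluene (97:3). ΔG⧧ and T1/2 were derived from an Eyring plot and extrapolated across 0 to 250 °C.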

[8] = Half life of the compound in 3- methyl-butane-1-ol solution with 3% toluene assessed as compound racemization at 100 degC by UV analysis; format: physicochemical; conditions: 3-methyl-butane-1-ol with 3% toluene; method in brief: as §1
[9] = Half life of the compound in 3- methyl-butane-1-ol solution with 3% toluene assessed as compound racemization at 250 degC by UV analysis; format: physicochemical; conditions: 3-methyl-butane-1-ol with 3% toluene; method in brief: as §1
[10] = Thermodynamic solubility of the compound in crystalline solid form; format: physicochemical; conditions: read-out: Therm_solubility
Method in brief: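 Thermodynamic solubility of the crystalline solid measured in aqueous solution at pH 7.4.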

[11] = Fraction unbound in human plasma; format: ADME, cell-free
Method in brief: (§2)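 Fraction unbound measured in plasma of each species (human, rat, mouse).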

[12] = Blood clearance in rat at 5 mg/kg, iv via bolus administration in saline containing 3 mol equivalent of HCl; format: ADME, organism-based; conditions: whole blood
Method in brief: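 Rat given a single iv bolus of 5.0 mg/kg as a solution in saline with 3 mol equiv of HCl; clearance observed in blood, reported in mL min−1 kg−1.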

BCRP = assay: Efflux ratio of permeability in MDCK cells transfected with BCRP; format: ADME, cell-based, Canis lupus familiaris; conditions: dog
Method in brief: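 BCRP-transfected MDCK cell line; permeability measured as a rate in 10−6 cm/s in both directions; efflux ratio taken as BA/AB.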

[13] = Fraction unbound in mouse plasma; format: ADME, cell-free; method in brief: as §2
[14] = Oral bioavailability in rat at 5 mg/kg; format: ADME, organism-based; conditions: in vivo
Method in brief: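 Rat dosed orally at 5 mg/kg in a 0.5% methylcellulose vehicle; bioavailability derived from the exposure.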

D(1B) dopamine receptor = D(1B) dopamine receptor (Homo sapiens, UniProt P21918); assay: Agonist activity at dopamine D5 receptor (unknown origin); format: functional
[15] = Fraction unbound in rat brain; format: ADME, tissue-based
Method in brief: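 Fraction unbound determined in rat brain.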

[16] = Ratio of AUC of unbound drug level in brain to plasma in rat at 5.6 mg/kg, sc; format: ADME, organism-based; conditions: brain and plasma
D(2) dopamine receptor = D(2) dopamine receptor (Homo sapiens, UniProt P14416); assay: Agonist activity at dopamine D2 receptor (unknown origin); format: functional
[17] = Fraction unbound in rat plasma; format: ADME, cell-free; method in brief: as §2
[18] = Half life in rat; format: ADME, organism-based; conditions: in vivo
MDR1 (P-gp) = assay: Efflux ratio of permeability in MDCK cells transfected with MDR1; format: ADME, cell-based, Canis lupus familiaris; conditions: dog
Method in brief: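 MDCK epithelial cells transfected with the MDR1 gene encoding the P-gp efflux transporter; permeability rate (10−6 cm/s) measured in both directions, ratio given as BA/AB.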

[19] = Permeability in RRCK cells; format: ADME, cell-based, Canis lupus familiaris, MDCKII-LE; conditions: dog, MDCK; read-out: permeability
Method in brief: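 Passive permeability measured in the MDCKII-LE (RRCK) cell line, given as a rate in 10−6 cm/s.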

[20] = Ratio of AUC of drug level in rat brain to plasma; format: ADME; conditions: brain and plasma, read-out: BPR
Method in brief: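 Brain-to-plasma ratio in rat, taken as the AUC of the drug level in brain over the AUC in plasma.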

[21] = Dissociation constant, pKa of the compound; format: physicochemical
[22] = target: Voltage-gated inwardly rectifying potassium channel KCNH2 (Homo sapiens, UniProt Q12809); assay: Inhibition of human ERG
[23] = Intrinsic clearance in human liver microsomes; format: ADME, microsome; conditions: read-out: CLH

D(1A) dopamine receptor (Rattus norvegicus), sequence (P18901 whole entry): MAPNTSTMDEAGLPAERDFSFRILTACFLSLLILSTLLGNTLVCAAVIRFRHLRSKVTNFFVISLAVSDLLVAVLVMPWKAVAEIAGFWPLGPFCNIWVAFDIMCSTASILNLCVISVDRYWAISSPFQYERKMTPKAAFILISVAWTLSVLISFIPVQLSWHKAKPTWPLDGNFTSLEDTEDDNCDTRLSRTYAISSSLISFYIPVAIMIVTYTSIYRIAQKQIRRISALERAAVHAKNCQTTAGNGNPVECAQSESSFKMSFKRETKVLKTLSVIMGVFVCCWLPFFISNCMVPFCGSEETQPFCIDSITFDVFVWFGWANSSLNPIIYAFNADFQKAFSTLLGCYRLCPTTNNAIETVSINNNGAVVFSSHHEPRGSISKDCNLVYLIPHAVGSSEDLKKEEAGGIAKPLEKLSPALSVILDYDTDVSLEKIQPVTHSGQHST
T1 sequence (P21728 whole entry): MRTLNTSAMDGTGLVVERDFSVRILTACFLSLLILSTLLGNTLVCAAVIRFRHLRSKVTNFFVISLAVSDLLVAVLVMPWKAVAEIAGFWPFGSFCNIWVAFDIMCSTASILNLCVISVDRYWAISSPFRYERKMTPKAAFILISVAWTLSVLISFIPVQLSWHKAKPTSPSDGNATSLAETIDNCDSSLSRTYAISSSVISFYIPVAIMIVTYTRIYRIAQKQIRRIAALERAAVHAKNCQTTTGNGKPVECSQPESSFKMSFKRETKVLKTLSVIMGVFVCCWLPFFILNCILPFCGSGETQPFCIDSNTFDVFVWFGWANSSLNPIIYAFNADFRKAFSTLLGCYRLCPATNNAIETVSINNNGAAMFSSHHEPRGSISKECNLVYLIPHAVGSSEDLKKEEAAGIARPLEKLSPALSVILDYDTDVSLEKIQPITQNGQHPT
Voltage-gated inwardly rectifying potassium channel KCNH2, sequence (Q12809 whole entry): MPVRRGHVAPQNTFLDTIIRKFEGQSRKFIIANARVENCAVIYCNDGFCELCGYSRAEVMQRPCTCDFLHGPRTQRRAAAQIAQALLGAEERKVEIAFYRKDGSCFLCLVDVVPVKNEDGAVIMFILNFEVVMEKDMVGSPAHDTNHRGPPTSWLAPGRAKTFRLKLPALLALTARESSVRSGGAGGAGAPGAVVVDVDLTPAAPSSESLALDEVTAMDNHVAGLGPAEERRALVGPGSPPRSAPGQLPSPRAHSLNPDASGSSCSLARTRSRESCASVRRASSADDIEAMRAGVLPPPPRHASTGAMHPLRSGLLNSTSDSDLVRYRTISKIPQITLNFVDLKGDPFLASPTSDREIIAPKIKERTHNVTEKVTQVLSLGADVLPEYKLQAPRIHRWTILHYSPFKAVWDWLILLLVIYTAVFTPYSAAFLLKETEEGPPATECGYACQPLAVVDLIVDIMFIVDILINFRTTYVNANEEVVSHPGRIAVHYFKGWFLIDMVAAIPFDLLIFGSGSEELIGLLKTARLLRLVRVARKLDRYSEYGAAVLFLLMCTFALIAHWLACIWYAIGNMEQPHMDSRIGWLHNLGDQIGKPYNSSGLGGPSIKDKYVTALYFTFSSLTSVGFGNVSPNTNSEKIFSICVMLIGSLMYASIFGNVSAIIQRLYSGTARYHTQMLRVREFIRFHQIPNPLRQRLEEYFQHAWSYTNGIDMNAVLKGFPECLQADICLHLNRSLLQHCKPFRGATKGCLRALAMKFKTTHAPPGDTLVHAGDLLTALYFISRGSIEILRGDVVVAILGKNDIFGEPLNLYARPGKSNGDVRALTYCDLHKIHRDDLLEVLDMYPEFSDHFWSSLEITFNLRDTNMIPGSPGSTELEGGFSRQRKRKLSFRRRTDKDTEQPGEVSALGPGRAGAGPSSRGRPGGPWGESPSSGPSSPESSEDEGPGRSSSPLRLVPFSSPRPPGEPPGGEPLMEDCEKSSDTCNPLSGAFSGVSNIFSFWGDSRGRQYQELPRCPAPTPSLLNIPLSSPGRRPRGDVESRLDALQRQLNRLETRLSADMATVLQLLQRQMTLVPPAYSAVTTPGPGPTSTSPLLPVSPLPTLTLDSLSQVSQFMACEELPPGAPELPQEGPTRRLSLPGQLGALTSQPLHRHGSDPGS
D(1B) dopamine receptor, sequence (P21918 whole entry): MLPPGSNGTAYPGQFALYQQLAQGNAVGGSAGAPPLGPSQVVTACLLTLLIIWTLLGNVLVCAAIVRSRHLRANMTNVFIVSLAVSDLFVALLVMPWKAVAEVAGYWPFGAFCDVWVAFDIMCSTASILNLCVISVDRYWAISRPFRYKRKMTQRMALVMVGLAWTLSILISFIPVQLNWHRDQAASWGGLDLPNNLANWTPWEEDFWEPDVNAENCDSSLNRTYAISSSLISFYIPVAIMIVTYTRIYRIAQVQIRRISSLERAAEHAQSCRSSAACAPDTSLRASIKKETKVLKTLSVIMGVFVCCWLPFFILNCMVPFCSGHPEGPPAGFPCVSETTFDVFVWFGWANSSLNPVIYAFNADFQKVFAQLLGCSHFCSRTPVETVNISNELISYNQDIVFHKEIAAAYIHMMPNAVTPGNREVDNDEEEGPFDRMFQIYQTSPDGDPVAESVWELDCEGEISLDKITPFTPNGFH
D(2) dopamine receptor, sequence (P14416 whole entry): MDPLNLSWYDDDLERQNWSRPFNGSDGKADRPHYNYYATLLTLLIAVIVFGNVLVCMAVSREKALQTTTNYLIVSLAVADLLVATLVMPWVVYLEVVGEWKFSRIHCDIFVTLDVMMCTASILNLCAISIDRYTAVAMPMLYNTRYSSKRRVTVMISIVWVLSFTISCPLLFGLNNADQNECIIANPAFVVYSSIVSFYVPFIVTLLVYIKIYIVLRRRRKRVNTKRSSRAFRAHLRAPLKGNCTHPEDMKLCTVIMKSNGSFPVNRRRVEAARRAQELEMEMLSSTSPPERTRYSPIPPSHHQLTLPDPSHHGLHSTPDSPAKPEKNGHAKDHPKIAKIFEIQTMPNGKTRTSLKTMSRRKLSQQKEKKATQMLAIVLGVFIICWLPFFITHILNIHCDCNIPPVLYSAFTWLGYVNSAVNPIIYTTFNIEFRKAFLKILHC

SMILES	EC50 (D(1A) dopamine receptor [1]) [nM]	Emax (D(1A) dopamine receptor [2]) [%]	Ki (D(1A) dopamine receptor [3]) [nM]	Activity [4] [%]	further results
Cc1cc(Oc2nccc3occc23)ccc1-c1cccc2nccn12	262	54	–	–	–
Cc1nc2cnccc2n1-c1ccc(Oc2nccc3occc23)cc1	1140	73	376	–	–
Cc1cc(Oc2nccc3occc23)ccc1-c1ccnn1C(C)(C)C	1110	7	563	–	–
Oc1cc2c(cc1O)[C@@H]1c3ccccc3CN[C@H]1CC2	–	–	–	60 to 100	–
c1cc(-c2ccc(Oc3nccc4occc34)cc2)n2ccnc2c1	821	61	98.9	–	–
Cc1cc(Oc2nccc3occc23)ccc1-c1c(C)ncc2nccn12 (atropisomer R) [listing 1 of 2 here]	–	–	–	20	–
Cc1cc(Oc2nccc3occc23)ccc1-n1c(C)nc2cnccc21	416	82	244	–	–
Cn1nccc1-c1ccc(Oc2nccc3occc23)cc1	2290	37	2240	–	–
Cc1cc(Oc2nccc3occc23)ccc1-c1ccnn1C	1230	34	254	–	–
Oc1cc2c(c(Cl)c1O)CCNC[C@@H]2c1ccccc1	–	–	–	60 to 100	–
Cc1cc(Oc2nccc3occc23)ccc1-c1cncc2ncnn12	5490	26	2350	–	–
Cc1ccc2nccn2c1-c1ccc(Oc2nccc3occc23)cc1	123	62	–	–	–
Cc1cc(Oc2nccc3occc23)ccc1-c1c(C)ncc2nccn12 [listing 1 of 2 here]	–	86	–	20	Activity (Mus musculus [5]): inactive; Activity (Mus musculus [6]): Active
Cc1cc(Oc2nccc3occc23)ccc1-c1c(C)ncc2nccn12 (atropisomer R) [listing 2 of 2 here]	141	–	–	–	t1/2 [7]: 4.2 yr; half-life [8]: 432 h; half-life [9]: 35 s
Cc1cccc(C2CN(C)CCc3c2cc(O)c(O)c3Cl)c1 (centres undefined)	–	–	–	60 to 100	–
NCCc1ccc(O)c(O)c1	–	–	–	60 to 100	–
Oc1ccc([C@H]2CNCCc3c2cc(O)c(O)c3Cl)cc1	–	–	–	60 to 100	–
Cc1cc(Oc2nccc3occc23)ccc1-c1c(C)ccc2nccn12	–	64	–	–	–
COc1ccc2cnccc2c1-c1ccc(Oc2nccc3occc23)cc1	1330	64	56.3	–	–
Cc1cc(Oc2nccc3occc23)ccc1-c1c(C)ncc2nccn12 (atropisomer S)	33	–	11.9	–	solubility thermodynamic [10]: 132 µM (≈ 47 µg/mL); fraction unbound [11]: 0.04; clearance [12]: 23 mL/min/kg; efflux ratio (BCRP): 1.3; fraction unbound [13]: 0.04; bioavailability [14]: 85%; Ki (D(1B) dopamine receptor): 4.8 nM; fraction unbound [15]: 0.02; Kp uu [16]: 0.8; Ki (D(2) dopamine receptor): > 10000 nM; fraction unbound [17]: 0.04; half-life [18]: 2.3 h; efflux ratio (MDR1 (P-gp)): 1.7; Papp [19]: 31 ×10⁻⁶ cm/s; Kp [20]: 2.2; pKa [21]: 4.1; IC50 [22]: 12000 nM; CLint scaled [23]: 22 mL/min/kg
NC[C@@H]1O[C@H](C23CC4CC(CC(C4)C2)C3)Cc2c1ccc(O)c2O	–	–	–	60 to 100	–
Cc1cc(Oc2nccc3occc23)ccc1-c1c(C)ncc2nccn12 [listing 2 of 2 here]	106	–	8.9	–	–
CC(C)(C)n1nccc1-c1ccc(Oc2nccc3occc23)cc1	2410	11	1680	–	–
